Assay results reported in article PMC4837691 (Molecular pharmaceutics, 2015).

How the values were obtained:
[1] = system: scavenger receptors (liver uptake of 125I-pGL3 polyplexes); assay: Inhibition of liver uptake of 125I-pGL3 polyplexes by excess PEG-peptide; format: in vivo; conditions: mice, PEG 5 kDa peptides dosed in excess (not shown)
[2] = system: serum DNAse; conditions: cited from earlier work
[3] = system: liver hepatocytes (luciferase expression); assay: HD-stimulated / direct HD luciferase gene expression in liver; format: in vivo, mice; conditions: for fold increase of expression on substitution for the PEG-peptide five Lys shorter: 80 nmol PEG-peptide, 1 μg pGL3, HD-stimulation at 1 hour
Outline: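 Triplicate mice received 1 μg pGL3 polyplex with 10, 40 or 80 nmol PEG-peptide in 100 μL HBM by tail vein. After 1 h circulation, 1.8 mL saline (per 20 g mouse) was given hydrodynamically over 5 s by tail vein. Liver bioluminescence was imaged 24 h later and analysed as log10 values. Controls: naked pGL3 with HD at 5 min, and direct HD of pGL3.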

[4] = system: liver; set-up: species or system mice; conditions: mouse, in vivo

## PEG5kDa-Cys-Trp-Lys15
[1]
  inhibition of polyplex uptake into the liver when dosed in excess: failed to inhibit polyplex uptake into the liver

## PEG5kDa-Cys-Trp-Lys18
[2]
  resistance of polyplexes to metabolism by serum DNAse in vitro: resisted metabolism by serum DNAse in vitro

## PEG30kDa-Cys-Trp-Lys20
[3]
  fold increase of expression on substitution for the PEG-peptide five Lys shorter: 5 fold

## PEG30kDa-Cys-Trp-Lys25
[3]
  fold increase of expression on substitution for the PEG-peptide five Lys shorter: 5 fold
[3]; 1 μg pGL3 polyplex with 40 nmol PEG-peptide, HD-stimulation at 1 hour
  fold increase of expression (over 10 nmol dose): 100 fold
[3]; 1 μg pGL3 polyplex with 80 nmol PEG-peptide, HD-stimulation at 1 hour
  further fold improvement of expression (over 40 nmol dose): 15 fold
[4]
  maximal percent of polyplex dose taken up by liver: ~30%
  percent of polyplex dose taken up by liver: approximately 16%
